Results on two compounds are retold here after ChEMBL document CHEMBL1121461, “Synthesis and diuretic profile of 3-(3-amino-1,2,4-oxadiazol-5-yl)-5-chloro-2,6-pyrazinediamine, an amiloride-type diuretic” (J Med Chem, 1980).

Each structure is given as a SMILES string. Values joined by “and” are separate entries in the source; they are usually repeats but may differ in a detail not shown here. Equal entries are not always repeated.

Series [1] has as its system Canis familiaris. Briefly: Compound was tested for diuretic activity in urine volume in dogs at a dose of 5 mg/kg. The class given is ADME, organism-based, Canis lupus familiaris. Also on record: dose 5 mg/kg. To be noted: dog, in vivo. The method, boiled down: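 Six normotensive trained dogs (10.2-17.9 kg), each given a placebo control test before each run. Oral dosing, then 100 mL normal saline injected subcutaneously. Bladder emptied by catheter at onset and 2, 4, 6 h after dosing; dogs in metabolism cages. Total urine volume recorded; Na+ and K+ of an aliquot by flame photometry.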

The subject of series [2] is Rattus norvegicus. Briefly: Compound was tested for diuretic activity against peroral dose of 5 mg/kg in rat. The class given is ADME, organism-based, Urine. Also on record: dose 5 mg/kg, route oral. To be noted: in vivo, po. In outline:
(§1)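 Rats, four per group (eight in one case), given oral 50 mL/kg 0.2% NaCl load together with test agent by mouth; placed in metabolism cages, urine collected 3 h. Urine volume expressed as % of load; total Na+ and K+ (mequiv × 100) in the 3-h sample by flame photometry. Vehicle controls run alongside; significance p < 0.05, p < 0.01.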

The species entered for series [3] is Rattus norvegicus. Briefly: Compound was tested for diuretic activity in sodium content of the 3-h sample was measured by flame photometry in rat. The class given is ADME, organism-based, Urine. Also on record: unit not given beside the values. To be noted: in vivo. In outline: as §1
In series [4] the test system is Rattus norvegicus. The series can be described thus: Compound was tested for diuretic activity against peroral dose of 10 mg/kg in rat. The class given is ADME, organism-based, Urine. Also on record: dose 10 mg/kg, route oral. To be noted: in vivo, po. The method, boiled down:
(§2)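 Rats, four per dose group, given oral 0.2% NaCl load (50 mL/kg) together with test agent orally; placed in metabolism cages, urine collected 3 h. Na+ and K+ content of the 3-h sample by flame photometry; output as % of load and total mequiv × 100, compared against concurrent controls.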

In series [5] the test system is Rattus norvegicus. Briefly: Compound was tested for diuretic activity against peroral dose of 50 mg/kg in rat. The class given is ADME, organism-based, Urine. On the set-up: dose 50 mg/kg, route oral. To be noted: in vivo, po. The method, boiled down: as §1
In series [6] the test system is Rattus norvegicus. The series can be described thus: Compound was tested for diuretic activity against peroral dose of 100 mg/kg in rat. The class given is ADME, organism-based, Urine. Also on record: dose 100 mg/kg, route oral. To be noted: in vivo, po. The method, boiled down:
as §1

For series [7], the species on record is Rattus norvegicus. The series can be described thus: Compound was tested for diuretic activity in potassium content of the 3-h sample was measured by flame photometry in rat. The class given is ADME, organism-based, Urine. To be noted: in vivo. In outline:
as §2

In series [8] the test system is Rattus norvegicus. Briefly: Compound was tested for diuretic activity against peroral dose of 25 mg/kg in rat. On the set-up: dose 25 mg/kg, route oral. The class given is ADME, organism-based, Urine. To be noted: in vivo, po. The method, boiled down: as §1
The nature of series [9]: Compound was tested for diuretic activity in sodium content of the 3-h sample was measured by flame photometry. The class given is ADME, Urine. Also on record: unit not given beside the values. In outline: as §1
The species named for series [10] is Canis familiaris. The series can be described thus: Compound was tested for diuretic activity urine volume in dog. To be noted: in vivo. The class given is ADME, organism-based, Canis lupus familiaris. In outline: (§3)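 Six normotensive trained dogs (10.2-17.9 kg; five for 10 mg/kg runs), oral dosing at 5 or 10 mg/kg, each preceded by placebo control test. Normal saline 100 mL given subcutaneously right after dosing. Bladder emptied by catheter at onset and 2, 4, 6 h; kept in metabolism cages; total urine volume recorded, Na+ and K+ of aliquot by flame photometry.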

A short description of series [11]: Compound was tested for diuretic activity in potassium content of the 3-h sample was measured by flame photometry. The class given is ADME, Urine. In outline:
as §1

The species entered for series [12] is Canis familiaris. Briefly: Compound was tested for diuretic activity in urine volume in dog. The class given is ADME, organism-based, Canis lupus familiaris. To be noted: in vivo. The method, boiled down: as §3

As to `Nc1noc(-c2nc(Cl)c(N)nc2N)n1`, the Load is 91% and 76.8% in series [1]; 81.1% in [2]; 88.8% and 96.9% in [4]; 103% and 83.9% in series [5]; 100.4% in series [6]; 93.3% in [8]. Further, the Diuretic activity in series [3] is 24.7 and 33.8 and 42.7 and 41.6; in series [7], 1.1 and 2 and 1.8 and 1.9 and 2.1; in series [9], 23.5 and 21.2 and 40.

As to `Cl.N=C(N)NC(=O)c1nc(Cl)c(N)nc1N.O.O` [AMILORIDE HYDROCHLORIDE], the Load in [2] is 94%; in series [4], 96.8%; in series [5] it was 64.9% and 76.2%; in series [6], 59.7%; in series [8] it was 82.1%. The Diuretic activity in series [3] was 38 [middle of 4 runs]; in series [7], 1.5 and 1.7 and 1.6 and 1.1; in [11], 1.1 and 1.4 and 1.7; in series [9], 33.6 and 24.9 and 27.9 and 32.9. Further, the urine vol in series [10] is reported as 88.2%; in series [12], 91.2%.
